Here are results for ten compounds from ChEMBL document CHEMBL1128490, “(+/-)-(Z)-2-(aminomethyl)-1-phenylcyclopropanecarboxamide derivatives as a new prototype of NMDA receptor antagonists” (J Med Chem, 1995).

Experiment [1] relates to Mus musculus. Briefly: Percentage protection against NMDA-induced lethality in mice by the compound at 20 mg/Kg administered ip 60 mins before iv administration of NMDA in the lethal dose of 90 mg/Kg. Format: functional. Put shortly:
(§1)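 Male ddY mice (20-28 g), groups of 10, given test compound in saline by intraperitoneal injection. 60 min later they were challenged with a lethal intravenous dose of NMDA (90 mg/kg) in saline. The read-out is protection from NMDA-induced death.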

Experiment [2] has as its target Glutamate NMDA receptor. The experiment in a line: Inhibition of [3H]MK-801 binding to NMDA receptor of rat cerebral cortical synaptic membrane.
Experiment [3] concerns Mus musculus. Briefly: Percentage protection against NMDA-induced lethality in mice by the compound at 40 mg/Kg administered ip 60 mins before iv administration of NMDA in the lethal dose of 90 mg/Kg. The format is functional. Put shortly:
as §1

pIC50: −log10 of the molar value.

By pIC50 is commonly meant −log10 of the IC50, conventionally taken in molar units. Low values mean a large IC50, high ones a small IC50. Consider `CCN(CC)C(=O)[C@@]1(c2ccccc2)C[C@H]1CN(C)C`, for which the Protection amounted to 10% in experiment [1] and 40% in experiment [3]. Also, the pIC50 in experiment [2] is 4.06.

Consider `CCN(CC)C(=O)[C@@]1(c2ccccc2)C[C@H]1CN=[N+]=[N-]`, for which, in experiment [2], the negative-log IC50 (pIC50) is under 4.00.

`CCN(CC)C(=O)[C@@]1(c2ccccc2)C[C@H]1C=O` showed a pIC50 in experiment [2] of under 4.00.

As for `CCN(CC)C(=O)[C@@]1(c2ccccc2)C[C@H]1CCN`, the values for the Protection in experiment [1] and in experiment [3] were 30% and 20%, respectively. In experiment [2], this compound gave a pIC50 of 5.00.

On to `CCOC(=O)[C@@]1(c2ccccc2)C[C@H]1CN`, for which, in experiment [2], the pIC50 was under 4.00.

As for `CCN(CC)C(=O)[C@@]1(c2ccccc2)C[C@H]1Cn1ccnc1C`, in experiment [2], the negative logarithm of the IC50 (pIC50) was under 4.00.

For `CCN(CC)C(=O)[C@@]1(c2ccccc2)C[C@H]1CO`, the pIC50 in experiment [2] was under 4.00.

Turning to `CCN(CC)C(=O)[C@@]1(c2ccccc2)C[C@H]1CNC`, the results for the Protection in experiment [1] and in experiment [3] were 20% and 30%, respectively. In experiment [2], the pIC50 was 4.89.

In experiment [2], `NC[C@@H]1C[C@@]1(C(=O)O)c1ccccc1` gave a negative logarithm of the IC50 (pIC50) of under 4.00.

For `CCN(CC)C(=O)[C@@]1(c2ccccc2)C[C@H]1CN` [LEVOMILNACIPRAN], the Protection in experiment [1] was found to be 60%; in experiment [3], 100%. Further, the negative-log IC50 (pIC50) in experiment [2] is 5.20.
